The text below walks through data of ChEMBL document CHEMBL3525992, “Identification of 20(S)-protopanaxadiol metabolites in human liver microsomes and human hepatocytes” (Drug Metab Dispos, 2011).

A short description of data set [1]: Drug metabolism in human hepatocytes assessed as metabolite 6-1 ((3S,6S)-6-((3S,5R,8R,9R,10R,12R,14R,17S)-3,12-dihydroxy-4,4,8,10,14-pentamethylhexadecahydro-1H-cyclopenta[a]phenanthren-17-yl)-2-methylheptane-2,3,6-triol) formation at 50 uM after 180 mins by liquid chromatography-electrospray ionization ion trap mass spectrometry. The conditions noted are these: 3 h. It is filed as ADME, cell-based, Hepatocyte.

A short description of data set [2]: Drug metabolism in human hepatocytes assessed as metabolite 6 ((24S,25)-epoxydammarane-3,12,20-triol formation at 50 uM after 180 mins by liquid chromatography-electrospray ionization ion trap mass spectrometry. It is filed as ADME, cell-based, Hepatocyte. The conditions noted are these: 3 h.
Data set [3] is described as follows: Drug metabolism in human hepatocytes assessed as metabolite 2 ((20S,24S)-epoxydammarane-3,12,25-triol) formation at 50 uM after 180 mins by liquid chromatography-electrospray ionization ion trap mass spectrometry. It is filed as ADME, cell-based, Hepatocyte. The settings on record: 3 h.
Data set [4] can be described thus: Drug metabolism in human hepatocytes assessed as metabolite 5 ((20S,24R)-epoxydammarane-12,25-diol-3-one) formation at 50 uM after 180 mins by liquid chromatography-electrospray ionization ion trap mass spectrometry. It is filed as ADME, cell-based, Hepatocyte. The settings on record: 3 h.
Data set [5] can be described thus: Drug metabolism in human hepatocytes assessed as metabolite 3 ((20S,24R)-epoxydammarane-3,12,25-triol) formation at 50 uM after 180 mins by liquid chromatography-electrospray ionization ion trap mass spectrometry. It is filed as ADME, cell-based, Hepatocyte. The settings on record: 3 h.
Data set [6] relates to Liver microsome. Nature of the data set: Drug metabolism in mixed human liver microsomes assessed as metabolite 4 ((20S,24S)-epoxydammarane-12,25-diol-3-one) formation at 50 uM after 60 mins by liquid chromatography-electrospray ionization ion trap mass spectrometry. It is filed as ADME. The settings on record: 1 h. Summed up: (§1)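 Pooled human liver microsomes, 1.0 mg/ml protein, with substrate 50 µM in 100 mM potassium phosphate pH 7.4 (final MeOH 0.1% v/v). Preincubated 3 min at 37°C, started with NADPH 2.0 mM, run 60 min, stopped with ice-cold acetonitrile. Controls lacked NADPH or substrate; duplicates. Metabolites profiled by LC/ESI ion-trap MSn.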
(Microsomes from liver hold many membrane-bound enzymes, among them those of drug oxidation.)

Data set [7] in a line: Drug metabolism in human hepatocytes assessed as metabolite 6-2 ((3R,6S)-6-((3S,5R,8R,9R,10R,12R,14R,17S)-3,12-dihydroxy-4,4,8,10,14-pentamethylhexadecahydro-1H-cyclopenta[a]phenanthren-17-yl)-2-methylheptane-2,3,6-triol) formation at 50 uM after 180 mins by liquid chromatography-electrospray ionization ion trap mass spectrometry. It is filed as ADME, cell-based, Hepatocyte. The settings on record: 3 h.

Data set [8] has as its system Liver microsome. Nature of the data set: Drug metabolism in mixed human liver microsomes assessed as metabolite 6 ((24S,25)-epoxydammarane-3,12,20-triol formation at 50 uM after 60 mins by liquid chromatography-electrospray ionization ion trap mass spectrometry. It is filed as ADME. The conditions noted are these: 1 h. A digest of the protocol: as §1
Data set [9] can be described thus: Oral bioavailability in rat at 25 mg/kg. It is filed as ADME, organism-based. The conditions noted are these: in vivo.
Data set [10] relates to Liver microsome. In words: Drug metabolism in mixed human liver microsomes assessed as metabolite 2 ((20S,24S)-epoxydammarane-3,12,25-triol) formation at 50 uM after 60 mins by liquid chromatography-electrospray ionization ion trap mass spectrometry. The settings on record: 1 h. It is filed as ADME. Summed up: as §1
Data set [11] concerns Liver microsome. Nature of the data set: Drug metabolism in mixed human liver microsomes assessed as metabolite 3 ((20S,24R)-epoxydammarane-3,12,25-triol) formation at 50 uM after 60 mins by liquid chromatography-electrospray ionization ion trap mass spectrometry. The conditions noted are these: 1 h. It is filed as ADME. A digest of the protocol: as §1
Data set [12] is described as follows: Drug excretion in Sprague-Dawley rat feces assessed as metabolite 5 ((20S,24R)-epoxydammarane-12,25-diol-3-one) level at 100 mg/kg/day, po qd for 11 days administered via gavage by liquid chromatography-electrospray ionization ion trap mass spectrometry. It is filed as ADME, organism-based. Also on record: route oral. The settings on record: in vivo, 264 h. A digest of the protocol: (§2)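 Rats given PPD by gavage at 100 mg/kg/day once daily for 11 days, as a 10 mg/ml solution in 0.5% carboxymethyl cellulose sodium, 0.5% polysorbate-80 and 99% saline; 20 rats housed singly in metabolic cages. Feces collected over 0–288 h and frozen at -20°C; blank feces taken before dosing.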

Data set [13] in a line: Drug metabolism in human hepatocytes assessed as metabolite 7-1 ((2S,3S,4S,5R,6S)-6-(2-((2S,5S)-5-((3S,5R,8R,9R,10R,12R,14R,17S)-3,12-dihydroxy-4,4,8,10,14-pentamethylhexadecahydro-1H-cyclopenta[a]phenanthren-17-yl)-5-methyltetrahydrofuran-2-yl)propan-2-yloxy)-3,4,5-trihydroxytetrahydro-2H-pyran-2-carboxylic acid) formation at 50 uM after 180 mins by liquid chromatography-electrospray ionization ion trap mass spectrometry. It is filed as ADME, cell-based, Hepatocyte. The settings on record: 3 h.

The nature of data set [14]: Drug excretion in Sprague-Dawley rat feces assessed as metabolite 4 ((20S,24S)-epoxydammarane-12,25-diol-3-one) level at 100 mg/kg/day, po qd for 11 days administered via gavage by liquid chromatography-electrospray ionization ion trap mass spectrometry. It is filed as ADME, organism-based. Also on record: route oral. The conditions noted are these: in vivo, 264 h. A digest of the protocol: as §2

The nature of data set [15]: Oral bioavailability in dog at 8 mg/kg. It is filed as ADME, organism-based, Canis lupus familiaris. The settings on record: in vivo.
A short description of data set [16]: Drug excretion in Sprague-Dawley rat feces assessed as metabolite 3 ((20S,24R)-epoxydammarane-3,12,25-triol) level at 100 mg/kg/day, po qd for 11 days administered via gavage by liquid chromatography-electrospray ionization ion trap mass spectrometry. The conditions noted are these: in vivo, 264 h. Also on record: route oral. It is filed as ADME, organism-based. Summed up:
as §2

Data set [17] concerns Liver microsome. Nature of the data set: Drug metabolism in mixed human liver microsomes assessed as metabolite 5 ((20S,24R)-epoxydammarane-12,25-diol-3-one) formation at 50 uM after 60 mins by liquid chromatography-electrospray ionization ion trap mass spectrometry. It is filed as ADME. The settings on record: 1 h. A digest of the protocol:
as §1

For data set [18], the system named is Liver microsome. Nature of the data set: Drug metabolism in mixed human liver microsomes assessed as glucuronide conjugate metabolite level at 50 uM after 120 mins by liquid chromatography-electrospray ionization ion trap mass spectrometry in presence of UDPGA. It is filed as ADME. The conditions noted are these: 2 h. A digest of the protocol:
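Pooled human liver microsomes, 1.0 mg/ml protein, in 50 mM Tris-HCl pH 7.4 with 10 mM MgCl₂, 2 mM UDPGA and 25 µg/mL alamethicin. Preincubated 3 min at 37°C, started with substrate 50 µM (final MeOH 0.1%), run 120 min, stopped with ice-cold acetonitrile. Time-0 controls; duplicates. Analysed by LC/ESI ion-trap MSn.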

Data set [19] can be described thus: Drug metabolism in human hepatocytes assessed as metabolite 4 ((20S,24S)-epoxydammarane-12,25-diol-3-one) formation at 50 uM after 180 mins by liquid chromatography-electrospray ionization ion trap mass spectrometry. It is filed as ADME, cell-based, Hepatocyte. The settings on record: 3 h.
Data set [20] is described as follows: Drug excretion in Sprague-Dawley rat feces assessed as metabolite 2 ((20S,24S)-epoxydammarane-3,12,25-triol) level at 100 mg/kg/day, po qd for 11 days administered via gavage by liquid chromatography-electrospray ionization ion trap mass spectrometry. It is filed as ADME, organism-based. Also on record: route oral. The settings on record: in vivo, 264 h. Summed up:
as §2

Data set [21] can be described thus: Retention time of the compound at 100 uM measured after 60 mins by liquid chromatography-electrospray ionization ion trap mass spectrometry in presence of 10 uM 3-chloroperoxybenzoic acid. It is filed as physicochemical. The settings on record: 1 h. Summed up:
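PPD 100 µM oxidised chemically with m-CPBA 10 µM in CH₂Cl₂, stirred at room temperature for 15 and 60 min. Mixture poured into Na₂CO₃-saturated ice water and extracted three times with ether before LC/MS analysis.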

The nature of data set [22]: Drug metabolism in human hepatocytes assessed as metabolite 7-2 ((2S,3S,4S,5R,6S)-6-(2-((2R,5S)-5-((3S,5R,8R,9R,10R,12R,14R,17S)-3,12-dihydroxy-4,4,8,10,14-pentamethylhexadecahydro-1H-cyclopenta[a]phenanthren-17-yl)-5-methyltetrahydrofuran-2-yl)propan-2-yloxy)-3,4,5-trihydroxytetrahydro-2H-pyran-2-carboxylic acid) formation at 50 uM after 180 mins by liquid chromatography-electrospray ionization ion trap mass spectrometry. It is filed as ADME, cell-based, Hepatocyte. The settings on record: 3 h.

The structures appear in SMILES notation.

By bioavailability is commonly meant dose-corrected exposure relative to a reference, in per cent. Take `CC(C)=CCC[C@](C)(O)[C@H]1CC[C@]2(C)[C@@H]1[C@H](O)C[C@@H]1[C@@]3(C)CC[C@H](O)C(C)(C)[C@@H]3CC[C@]12C`: the Drug metabolism result (in data set [1]; in data set [2]; in [3]; in data set [4]; in [5]; in the data set with Liver microsome [6]) was “metabolite_detected” each time. Also, the Drug metabolism entry (in data set [7]; with Liver microsome [8]; in the data set with Liver microsome [10]; with Liver microsome [11]; in [13]; in the data set on Liver microsome [17]) was “metabolite_detected” in each case. Also, the Drug metabolism entry is “metabolite_not_detected” with Liver microsome [18], “metabolite_detected” in [19] and “metabolite_detected” in data set [22]. For the same molecule, the figures for the bioavailability in [9] and in data set [15] were 31% and 9.6%, respectively. Moreover, the Drug excretion entry in data set [12], in data set [14], in data set [16] and in [20] was “metabolite_detected” throughout. Also, the Retention_time in [21] was 22.3 min.
